Sampled rows, rich in hits. Any-hit rate of the full collection: about 1.2%.
FN deposit inh = fibronectin deposition inhibition; 350,000 tested, 0.086% active; AID 743247; AH1F fibroblasts, Alexa488-fibronectin deposition fluorescence, overnight; inhibition, % at 12.6 µM;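 active means mean inhibition across replicates of 30% or more, regardless of how many single replicates reach that level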;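 further: positive control wells lacked labelled fibronectin entirely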
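material = AH1F fibroblast monolayer depositing Alexa488-labelled fibronectin into matrix | amount = 10000 AH1F cells/well | buffer or medium = DMEM plus 2% serum, read in PBS | incubation = 1 h cell adhesion before compound, then overnight fibronectin incubation | detection = fluorescence at 485 nm excitation, 525 nm emission | evaluation = percent inhibition as loss of matrix-bound fibronectin fluorescence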
A3G deaminase = APOBEC3G (human) deaminase inhibition. Q9HC16. recombinant A3G, ssDNA deamination FAM/TAMRA fluorescence. inhibition, % at 20 µM. 330,000 tested, 0.28% active;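 active means inhibition of at least 40% at 20 µM, with no more than 30% in the related APOBEC3A deaminase screen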;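 further: plate controls were DMSO wells with A3G for no effect and wells lacking A3G enzyme for full effect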
Target sequence (Q9HC16 whole entry, looked up): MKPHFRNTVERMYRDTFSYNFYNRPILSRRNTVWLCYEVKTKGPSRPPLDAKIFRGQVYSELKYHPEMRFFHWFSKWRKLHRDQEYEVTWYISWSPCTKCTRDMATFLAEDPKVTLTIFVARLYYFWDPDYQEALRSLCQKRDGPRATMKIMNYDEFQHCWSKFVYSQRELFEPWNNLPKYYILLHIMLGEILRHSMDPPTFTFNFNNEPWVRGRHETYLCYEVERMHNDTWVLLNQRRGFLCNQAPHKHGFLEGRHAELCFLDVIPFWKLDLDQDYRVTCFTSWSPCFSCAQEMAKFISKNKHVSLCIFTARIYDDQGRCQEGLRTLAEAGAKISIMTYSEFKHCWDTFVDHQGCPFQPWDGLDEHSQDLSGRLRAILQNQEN
ABHD5-PLIN5 inh = blocks binding of human ABHD5 to perilipin-5; Split G. princeps luciferase complementation, luminescence, 4 h; inhibition, % at 4 µM; 360,000 tested, 0.78% active; Q00G26+Q8WTS1; AID 602281;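 active means inhibition above the mean inhibition across every tested compound plus 3 SD, cut at about 22% in these data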;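 further: 0% = DMSO only wells and the 100% control is not disclosed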
APOBEC3A inh = inhibitors of human APOBEC3A DNA deaminase | P31941 | recombinant A3A, FAM/TAMRA ssDNA deamination fluorescence | inhibition, % at 20 µM | 330,000 tested, 0.41% active | AID 493011;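 active means at least 40% inhibition at 20 µM here, with at most 30% in a related deaminase screen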;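 further: plate controls were A3A with DMSO for no effect and wells lacking A3A enzyme for full effect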
Target sequence (P31941 whole entry, looked up): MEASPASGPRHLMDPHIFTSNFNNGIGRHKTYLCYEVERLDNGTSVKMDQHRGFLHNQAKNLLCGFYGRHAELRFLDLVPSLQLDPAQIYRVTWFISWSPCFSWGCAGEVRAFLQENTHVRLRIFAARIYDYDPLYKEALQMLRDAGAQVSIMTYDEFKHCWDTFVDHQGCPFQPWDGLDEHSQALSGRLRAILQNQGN
APOBEC3A confirm = APOBEC3A (human) deaminase inhibition, confirmed; shares compounds with APOBEC3A inh; recombinant A3A, ssDNA deaminase UDG fluorescence assay; inhibition, % at 20 µM; 1,400 tested, 63% active; AID 493151;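 active means inhibition reaching a set limit, 80% of the first screen's cutoff, at 20 µM in any replicate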;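 further: plate controls were DMSO wells with A3A for no effect and wells lacking A3A enzyme for full effect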
UDG ctr A3A = inhibits UDG, flagging false APOBEC3A inhibitors | shares compounds with APOBEC3A inh | UDG counterscreen, FAM/TAMRA uracil oligo fluorescence | inhibition, % at 20 µM | 1,000 tested, under 10 active | AID 504714; call rule not given here
* hit, by the source's call; . = not tested or not shown.

SMILES	FN deposit inh	A3G deaminase	ABHD5-PLIN5 inh	APOBEC3A inh	APOBEC3A confirm	UDG ctr A3A
O=C1Nc2ccccc2/C1=N/c1sc2c(c1C(=O)NCCc1ccccc1)CCCC2	.	-2	-7	44*	-4	1
C[n+]1cc(-c2ccccc2)n2c1CCCCC2	.	9	5	53*	67*	-3
O=C1CCc2cc(S(=O)(=O)Nc3ccccc3F)ccc2N1	7	6	-9	99*	0	.
CC(=O)Nc1ccc(-c2ccccc2)s1	.	17	2	45*	45*	0
Cc1ccn(C)c(=N)c1	3	10	-7	48*	56*	3
CCN(CC)c1cc(C)c2ccccc2n1	14	16	0	57*	7	.
COc1ccc(C(=O)Nc2ccc3c(c2)C(=O)c2ccccc2C3=O)cc1OC	-13	7	2	66*	12	.
O=C(OCc1cc(=O)n2c(n1)sc1ccccc12)c1ccc2c(=O)n3c(nc2c1)CCC3	8	12	2	22	.	.
O=C1NCCOCc2cn(nn2)CC[C@@H]1Cc1ccc(F)cc1	-4	.	.	.	.	.
O=C(O)Cn1cc(/C=C/[N+](=O)[O-])c2ccccc21	0	-1	15	1	.	.
CNC(=O)c1cc(Cl)c(OC)c(OC)c1	5	12	0	57*	12	.
CCCCN(C(=O)c1ccco1)C1CCS(=O)(=O)C1 (configuration not stated)	-4	-9	14	65*	2	4
CN(CC(=O)Nc1c(Cl)cccc1Cl)C(=O)CNC(=O)c1ccc2ccccc2c1	0	-8	4	42*	-4	2
COc1cccc(S(=O)(=O)Nc2ccc3c(c2)[C@@H]2C[C@@H](CC(=O)O)O[C@H](CO)[C@@H]2O3)c1	1	.	.	.	.	.
O=C(O)C/C(=C\c1cc(Cl)c2c(c1)OCO2)c1nc2ccccc2s1	3	30	-8	45*	38*	-2
O=C(O)CCC(=O)Nc1sc2c(c1C(=O)Nc1cccc3ccccc13)CCCCC2	-19	3	-18	2	.	.
CC[n+]1cc(-c2ccccc2)nc(N2CCOCC2)n1	.	19	4	51*	67*	.
CCc1ccc(OCC(=O)N/N=C\c2ccco2)c([N+](=O)[O-])c1	-13	14	-3	43*	43*	3
CCn1cc(-c2cc(C(F)(F)F)n3nc(C(=O)O)cc3n2)c(C)n1	.	-11	1	54*	29*	-32
C[C@@H]1CN([C@H](C)CO)C(=O)c2cc(-c3ccccc3)cnc2O[C@@H]1CN(C)C(=O)c1cccnc1	0	.	.	.	.	.
O=C(Cc1ccccc1)N[C@@H]1CC[C@H](CC(=O)N2CCOCC2)O[C@H]1CO	-9	.	.	.	.	.
O=C(C[C@H]1C[C@@H]2c3cc(NC(=O)CC4CC4)ccc3O[C@@H]2[C@@H](CO)O1)NCc1ccccn1	-12	.	.	.	.	.
CO[C@H]1CN(C)C(=O)c2ccc(NC(=O)C3CCCCC3)cc2OC[C@@H](C)N(Cc2nccs2)C[C@H]1C	1	.	.	.	.	.
O=C(N/N=C/c1ccc(-c2ccccc2C(=O)O)o1)c1cccs1	0	20	1	46*	38*	-3
Cc1ccc2c(c1)S/C(=C/c1ccc[n+](C)c1)N2CCO	18	23	1	70*	84*	6
SMILES	FN deposit inh	A3G deaminase	ABHD5-PLIN5 inh	APOBEC3A inh	APOBEC3A confirm	UDG ctr A3A
CC(C)[C@H](NC(=O)Cc1ccccc1)C(=O)OCc1cc(=O)n2c(n1)sc1ccccc12	5	8	-3	43*	30	.
O=C(C[C@@H]1CC[C@@H]2[C@H](COC[C@@H](O)CN2Cc2ccncc2)O1)NCc1ccccc1Cl	7	.	.	.	.	.
CS(=O)(=O)N1C[C@H](O)COC[C@@H]2O[C@@H](CC(=O)NCCc3ccncc3)CC[C@H]21	-4	.	.	.	.	.
C#CCn1cc(/C=N/NC(=O)COc2cccc3cccnc23)c2ccccc21	-1	12	0	65*	47*	-2
O=C(NC1CCCCCCC1)c1ccccc1O	.	13	-4	-2	.	.
Cc1ccccc1NC(=O)N(C(C)C)C(C)C	.	-4	-4	83*	-2	-2
Cc1cccc(NC(=O)CSc2ncnc3nc[nH]c23)c1C	.	8	10	34	.	.
COc1ccc(C(CC(=O)N2CCCC2)c2c(OC)cc(OC)c3c(-c4ccccc4)cc(=O)oc23)cc1 (configuration not stated)	2	28	-1	75*	76*	-3
C[C@H](CO)N1C[C@H](C)[C@@H](CN(C)Cc2ccc(C(F)(F)F)cc2)Oc2ccc(NC(=O)C3CCCCC3)cc2CC1=O	-7	.	.	.	.	.
COCCNC(=O)C[C@@H]1CC[C@@H]2[C@@H](COc3ccc(NC(=O)Nc4ccccc4)cc3C(=O)N2C)O1	-11	.	.	.	.	.
O=[N+]([O-])c1ccccc1/C=N/NC1=NCCN1	-6	19	2	50*	64*	5
CN1CCC(N(C)S(=O)(=O)c2ccc(NC(=O)c3ccc(S(=O)(=O)N(C)C)cc3)cc2)CC1	-23	1	4	47*	39*	-3
COC(=O)CCC(=O)OC1(C)C(=O)C2=COC(c3ccc(OC)cc3)=CC2=C(Br)C1=O (configuration not stated)	.	12	.	46*	29	.
C=CCn1cccc(C(=O)Nc2ccc(OC)c(Cl)c2)c1=O	.	-9	-3	48*	-10	6
CNC[C@@H]1Oc2c(NS(=O)(=O)c3cn(C)cn3)cccc2C(=O)N([C@@H](C)CO)C[C@@H]1C	-1	.	.	.	.	.
Cc1noc(C)c1NC(=O)N(C)C[C@@H]1OCCCC[C@@H](C)Oc2ccc(NC(=O)NC3CCCCC3)cc2C(=O)N([C@H](C)CO)C[C@H]1C	-10	.	.	.	.	.
N/C(=N\OC(=O)Cc1ccc([N+](=O)[O-])cc1)c1ccc([N+](=O)[O-])cc1	10	-7	-2	53*	-4	-2
COC(=O)c1nnn(-c2ccccc2)c1N	-12	-12	1	0	.	.
N#C[C@H]1[C@@H](c2ccccc2C2=CCCCC2)[C@H](CO)N1S(=O)(=O)c1ccccc1	-4	.	.	.	.	.
CCOC(=O)C1=C(O)/C(=C/c2ccc(-c3ccccc3C(=O)O)o2)SC1=Nc1ccc(OC)cc1	.	.	3	.	.	.
Fc1cccc(-c2ccc(C3[C@H]4CNC[C@@H]3N4Cc3ccccc3F)cc2)c1 (some centres not stated)	1	.	.	.	.	.
O=C(CN1CCOCC1)N[C@@H]1CC[C@H](CCNC(=O)C2CCC2)O[C@H]1CO	-5	.	.	.	.	.
Oc1ccccc1C1CC(c2cccs2)=NC(c2ccc(Cl)cc2)N1 (configuration not stated)	-2	-5	8	-1	.	.
COc1ccc(C(CC(=O)N2CCCC(C)C2)c2c(OC)cc(OC)c3c(-c4ccccc4)cc(=O)oc23)cc1 (configuration not stated)	-1	18	-3	69*	63*	-1
